Data published in ChEMBL document CHEMBL1152849, “Design, synthesis and AChE inhibitory activity of indanone and aurone derivatives” (Eur J Med Chem, 2009).

Legend:
Butyrylcholinesterase = Butyrylcholinesterase (Rattus norvegicus, UniProt Q9JKC1); test: Inhibition of BChE in rat serum after 15 mins by modified Ellman method; type: cell-free
Acetylcholinesterase = molecular target: T1, Acetylcholinesterase (Rattus norvegicus, UniProt P37136); test: Inhibition of AChE in rat cortex after 15 mins by modified Ellman method
T1 sequence (P37136 whole entry): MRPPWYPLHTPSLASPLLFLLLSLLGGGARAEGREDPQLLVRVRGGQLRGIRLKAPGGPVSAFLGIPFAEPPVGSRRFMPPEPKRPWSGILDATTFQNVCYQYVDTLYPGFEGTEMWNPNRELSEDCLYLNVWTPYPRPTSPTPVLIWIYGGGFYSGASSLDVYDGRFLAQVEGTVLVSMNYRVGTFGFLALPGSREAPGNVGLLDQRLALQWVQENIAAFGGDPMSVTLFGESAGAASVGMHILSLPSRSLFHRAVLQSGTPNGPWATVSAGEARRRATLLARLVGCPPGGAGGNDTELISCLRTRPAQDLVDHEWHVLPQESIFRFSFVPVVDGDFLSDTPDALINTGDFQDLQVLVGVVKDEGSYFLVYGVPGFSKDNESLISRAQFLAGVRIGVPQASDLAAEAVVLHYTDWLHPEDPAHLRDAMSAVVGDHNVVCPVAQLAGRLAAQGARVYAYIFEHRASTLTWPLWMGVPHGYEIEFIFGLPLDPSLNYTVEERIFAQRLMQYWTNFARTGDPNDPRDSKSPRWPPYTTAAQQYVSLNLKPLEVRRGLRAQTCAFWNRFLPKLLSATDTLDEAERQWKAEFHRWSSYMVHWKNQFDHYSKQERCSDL

Mus musculus [1] = test: Cognitive enhancing effect against scopolamine-induced acquisition memory deficit in mouse assessed as times of step-down at 2 mg/kg, intragastric gavage after 24 hrs by step-down passive avoidance test; type: functional
How it was run: (§1)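 Step-down passive avoidance in mice, 10 per group. In training, each mouse was placed on the platform and its latency to step down onto the grid with all four paws was recorded. It was shocked immediately on stepping down, and the session lasted 3 min. Memory was scored as step-down errors (times) and escape latency (s), each given as mean ± deviation.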

Mus musculus [2] = test: Cognitive enhancing effect against scopolamine-induced acquisition memory deficit in mouse assessed as escape latency at 2 mg/kg, intragastric gavage after 24 hrs by step-down passive avoidance test; type: functional; how it was run: as §1
Mus musculus [3] = test: Cognitive enhancing effect against scopolamine-induced acquisition memory deficit in mouse assessed as escape latency at 10 mg/kg, intragastric gavage after 24 hrs by step-down passive avoidance test; type: functional; how it was run: as §1
Mus musculus [4] = test: Cognitive enhancing effect against scopolamine-induced acquisition memory deficit in mouse assessed as times of step-down at 5 mg/kg, intragastric gavage after 24 hrs by step-down passive avoidance test; type: functional; how it was run: as §1
Mus musculus [5] = test: Cognitive enhancing effect against scopolamine-induced acquisition memory deficit in mouse assessed as times of step-down at 10 mg/kg, intragastric gavage after 24 hrs by step-down passive avoidance test; type: functional; how it was run: as §1
Mus musculus [6] = test: Cognitive enhancing effect against scopolamine-induced acquisition memory deficit in mouse assessed as escape latency at 5 mg/kg, intragastric gavage after 24 hrs by step-down passive avoidance test; type: functional; how it was run: as §1

Butyrylcholinesterase, sequence (Q9JKC1 whole entry): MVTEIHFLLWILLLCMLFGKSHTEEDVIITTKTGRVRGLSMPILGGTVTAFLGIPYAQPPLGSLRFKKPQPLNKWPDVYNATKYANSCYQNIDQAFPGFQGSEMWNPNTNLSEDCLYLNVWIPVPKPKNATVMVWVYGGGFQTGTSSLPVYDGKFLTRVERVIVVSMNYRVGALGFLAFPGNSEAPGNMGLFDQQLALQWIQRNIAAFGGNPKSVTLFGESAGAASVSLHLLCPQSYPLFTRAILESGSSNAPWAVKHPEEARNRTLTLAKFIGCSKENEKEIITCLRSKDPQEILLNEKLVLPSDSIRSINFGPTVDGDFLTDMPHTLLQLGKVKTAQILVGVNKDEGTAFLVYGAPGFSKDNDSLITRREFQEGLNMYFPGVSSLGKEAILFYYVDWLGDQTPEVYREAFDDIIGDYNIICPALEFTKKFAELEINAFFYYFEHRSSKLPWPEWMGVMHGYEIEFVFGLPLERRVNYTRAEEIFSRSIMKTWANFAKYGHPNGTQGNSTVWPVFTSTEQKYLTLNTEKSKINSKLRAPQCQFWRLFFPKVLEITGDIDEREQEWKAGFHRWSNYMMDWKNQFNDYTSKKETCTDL

Structure (SMILES): COc1cc2c(cc1OC)C(=O)/C(=C/c1cccc(CN(C)C)c1)C2
- IC50 (Butyrylcholinesterase): 89.3 µM
- IC50 (Acetylcholinesterase): 2.14 µM

Structure (SMILES): COc1cc2c(cc1OC)C(=O)/C(=C/c1ccc(CN3CCCC3)cc1)C2
- IC50 (Butyrylcholinesterase): 26.6 µM
- IC50 (Acetylcholinesterase): 0.045 µM

Structure (SMILES): COc1cc2c(cc1OC)C(=O)C(Cc1ccc(CN3CCCC3)cc1)C2 (stereo not drawn)
- IC50 (Butyrylcholinesterase): 33.2 µM
- IC50 (Acetylcholinesterase): 0.15 µM

Structure (SMILES): COc1cc2c(cc1OC)C(=O)/C(=C/c1cccc(CN3CCCC3)c1)C2
- IC50 (Butyrylcholinesterase): 41.6 µM
- IC50 (Acetylcholinesterase): 0.24 µM

Structure (SMILES): CCN(C)Cc1ccc(/C=C2\Cc3cc(OC)c(OC)cc3C2=O)cc1
- IC50 (Butyrylcholinesterase): 20.1 µM
- IC50 (Acetylcholinesterase): 0.27 µM

Structure (SMILES): COc1cc2c(cc1OC)C(=O)/C(=C/c1cccc(CN3CCCC3)c1)O2
- IC50 (Butyrylcholinesterase): 72 µM
- IC50 (Acetylcholinesterase): 0.29 µM

Structure (SMILES): COc1cc2c(cc1OC)C(=O)C(Cc1cccc(CN(C)C)c1)C2 (stereo not drawn)
- IC50 (Butyrylcholinesterase): 25.2 µM
- IC50 (Acetylcholinesterase): 3.74 µM

Structure (SMILES): CCN(C)Cc1ccc(CC2Cc3cc(OC)c(OC)cc3C2=O)cc1 (stereo not drawn)
- IC50 (Butyrylcholinesterase): 34.5 µM
- IC50 (Acetylcholinesterase): 0.38 µM

Structure (SMILES): COc1cc2c(cc1OC)C(=O)C(Cc1cccc(CN3CCCC3)c1)O2 (stereo not drawn)
- IC50 (Butyrylcholinesterase): 57.6 µM
- IC50 (Acetylcholinesterase): 7.02 µM

Structure (SMILES): COc1cc2c(cc1OC)C(=O)C(Cc1cccc(CN3CCCC3)c1)C2 (stereo not drawn)
- IC50 (Butyrylcholinesterase): 42.2 µM
- IC50 (Acetylcholinesterase): 2.58 µM

Structure (SMILES): CCN(C)Cc1cccc(CC2Oc3cc(OC)c(OC)cc3C2=O)c1 (stereo not drawn)
- IC50 (Butyrylcholinesterase): 25.9 µM
- IC50 (Acetylcholinesterase): 1.54 µM

Structure (SMILES): COc1cc2c(cc1OC)C(=O)C(Cc1cccc(CN3CCCCC3)c1)C2 (stereo not drawn)
- IC50 (Butyrylcholinesterase): 70.4 µM
- IC50 (Acetylcholinesterase): 0.66 µM

Structure (SMILES): COc1cc2c(cc1OC)C(=O)/C(=C/c1ccc(CN3CCCC3)cc1)O2
- IC50 (Butyrylcholinesterase): 36.4 µM
- IC50 (Acetylcholinesterase): 0.16 µM

Structure (SMILES): CCN(CC)Cc1cccc(/C=C2\Oc3cc(OC)c(OC)cc3C2=O)c1
- IC50 (Butyrylcholinesterase): 65.1 µM
- IC50 (Acetylcholinesterase): 1.18 µM

Structure (SMILES): COc1cc2c(cc1OC)C(=O)C(Cc1ccc(CN3CCCCC3)cc1)C2 (stereo not drawn)
- IC50 (Butyrylcholinesterase): 48.3 µM
- IC50 (Acetylcholinesterase): 0.12 µM

Structure (SMILES): CCN(C)C(=O)Oc1cccc([C@H](C)N(C)C)c1 [RIVASTIGMINE]
- Activity (Mus musculus [1]): 2
- Activity (Mus musculus [2]): 73 s

Structure (SMILES): CCN(CC)Cc1cccc(/C=C2\Cc3cc(OC)c(OC)cc3C2=O)c1
- IC50 (Butyrylcholinesterase): 71 µM
- IC50 (Acetylcholinesterase): 0.44 µM

Structure (SMILES): CCN(CC)Cc1cccc(CC2Oc3cc(OC)c(OC)cc3C2=O)c1 (stereo not drawn)
- IC50 (Butyrylcholinesterase): 38.2 µM
- IC50 (Acetylcholinesterase): 1.07 µM

Structure (SMILES): CCN(CC)Cc1cccc(CC2Cc3cc(OC)c(OC)cc3C2=O)c1 (stereo not drawn)
- IC50 (Butyrylcholinesterase): 32 µM
- IC50 (Acetylcholinesterase): 1.48 µM

Structure (SMILES): CCN(C)Cc1cccc(CC2Cc3cc(OC)c(OC)cc3C2=O)c1 (stereo not drawn)
- IC50 (Butyrylcholinesterase): 18.5 µM
- IC50 (Acetylcholinesterase): 0.69 µM

Structure (SMILES): CCN(CC)Cc1ccc(CC2Oc3cc(OC)c(OC)cc3C2=O)cc1 (stereo not drawn)
- IC50 (Butyrylcholinesterase): 16.4 µM
- IC50 (Acetylcholinesterase): 0.44 µM

Structure (SMILES): COc1cc2c(cc1OC)C(=O)/C(=C/c1cccc(CN3CCCCC3)c1)O2
- IC50 (Butyrylcholinesterase): 45 µM
- IC50 (Acetylcholinesterase): 0.082 µM

Structure (SMILES): COc1cc2c(cc1OC)C(=O)C(Cc1ccc(CN(C)C)cc1)C2 (stereo not drawn)
- IC50 (Butyrylcholinesterase): 40.7 µM

Structure (SMILES): COc1cc2c(cc1OC)C(=O)C(Cc1ccc(CN3CCCC3)cc1)O2 (stereo not drawn)
- IC50 (Butyrylcholinesterase): 49.8 µM
- IC50 (Acetylcholinesterase): 0.62 µM

Structure (SMILES): COc1cc2c(cc1OC)C(=O)C(CC1CCN(Cc3ccccc3)CC1)C2 (stereo not drawn) [DONEPEZIL]
- Activity (Mus musculus [1]): 1.9
- Activity (Mus musculus [2]): 75 s

Structure (SMILES): CCN(CC)Cc1ccc(/C=C2\Oc3cc(OC)c(OC)cc3C2=O)cc1
- IC50 (Butyrylcholinesterase): 47.9 µM
- IC50 (Acetylcholinesterase): 0.14 µM

Structure (SMILES): COc1cc2c(cc1OC)C(=O)/C(=C/c1ccc(CN(C)C)cc1)C2
- IC50 (Butyrylcholinesterase): 315 µM
- IC50 (Acetylcholinesterase): 0.42 µM

Structure (SMILES): CCN(C)Cc1cccc(/C=C2\Cc3cc(OC)c(OC)cc3C2=O)c1
- IC50 (Butyrylcholinesterase): 36.8 µM
- IC50 (Acetylcholinesterase): 0.49 µM

Structure (SMILES): COc1cc2c(cc1OC)C(=O)C(Cc1cccc(CN3CCCCC3)c1)O2 (stereo not drawn)
- IC50 (Butyrylcholinesterase): 98.1 µM
- IC50 (Acetylcholinesterase): 0.24 µM

Structure (SMILES): CCN(C)Cc1cccc(/C=C2\Oc3cc(OC)c(OC)cc3C2=O)c1
- IC50 (Butyrylcholinesterase): 23.6 µM
- IC50 (Acetylcholinesterase): 0.7 µM

Structure (SMILES): COc1cc2c(cc1OC)C(=O)/C(=C/c1cccc(CN3CCCCC3)c1)C2
- IC50 (Butyrylcholinesterase): 55.2 µM
- IC50 (Acetylcholinesterase): 0.16 µM

Structure (SMILES): CCN(CC)Cc1ccc(CC2Cc3cc(OC)c(OC)cc3C2=O)cc1 (stereo not drawn)
- IC50 (Butyrylcholinesterase): 11.7 µM
- IC50 (Acetylcholinesterase): 0.29 µM

Structure (SMILES): CCN(CC)Cc1ccc(/C=C2\Cc3cc(OC)c(OC)cc3C2=O)cc1
- IC50 (Butyrylcholinesterase): 82 µM
- Activity (Mus musculus [3]): 60 s
- Activity (Mus musculus [4]): 2
- Activity (Mus musculus [1]): 2.67
- IC50 (Acetylcholinesterase): 0.035 µM
- Activity (Mus musculus [5]): 1.6
- Activity (Mus musculus [6]): 55 s
- Activity (Mus musculus [2]): 47 s

Structure (SMILES): COc1cc2c(cc1OC)C(=O)/C(=C/c1ccc(CN3CCCCC3)cc1)C2
- IC50 (Butyrylcholinesterase): 84.6 µM
- IC50 (Acetylcholinesterase): 0.1 µM
